From paper PMC5508335 (Journal of Veterinary Internal Medicine, 2017)

What was measured:
[1] = system: dogs with spontaneously-arising glioma and meningioma; type: in vivo, dog; conditions: six dogs
Summary of the method: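 Dogs with spontaneously arising glioma or meningioma received the oral test compound together with conventional therapies. Tolerability was assessed, with serial clinical and MRI outcome assessments.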

[2] = system: canine, human, and murine glioma cell lines; assay: In vitro sensitivity of glioma cell lines; type: cell-based; conditions: monotherapy, biologically relevant exposures
Summary of the method: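 Murine, canine and human glioma cell lines were tested for in vitro sensitivity to the test compound and to radiation, each given as monotherapy. PC-3 expression in the same lines was also evaluated.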

dogs with MUE = assay: Retrospective survival of dogs with MUE given cytarabine CRI; type: in vivo, dog; conditions: 22 dogs, at least 1 CRI treatment; range 61 – 1312
[3] = system: healthy purpose-bred cats; conditions: in vivo
thyroid TT4 response = assay: TSH stimulation test, serum TT4; type: in vivo, dog; conditions: 6 dogs, oral hydrocortisone for 90 days
diabetic cats = assay: One-year randomized trial of insulin types in diabetic cats; type: in vivo, cat; conditions: BID insulin, glargine=24, PZIR=22
dogs with EPI = assay: Oral cobalamin supplementation in dogs with EPI, serum cobalamin; type: in vivo, dog; conditions: daily cyanocobalamin tablets, 28–199 days; 10 dogs; at inclusion 204
Summary of the method: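 Dogs entered with EPI diagnosed by subnormal serum cTLI (reference 5–35 μg/L) and an initial serum cobalamin of 350 ng/L or less (reference 234–811 ng/L). All received daily oral cyanocobalamin tablets at 1 mg/tablet.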

## C=CCc1cccc(/C=N/NC(=O)CN2CCN(Cc3ccccc3)CC2)c1O [PAC‐1]
[1]
  partial responses: 3 dogs
[2]
  in vitro sensitivity of glioma cell lines: show in vitro sensitivity

## Nc1ccn([C@@H]2O[C@H](CO)[C@@H](O)[C@@H]2O)c(=O)n1 [cytarabine]
Dogs with MUE
  Survival, median: 258.5 days

## Cc1cccc([C@H](C)c2cnc[nH]2)c1C [dexmedetomidine]
[3]
  cats with successful emesis: 58%

## C[C@]12CCC(=O)C=C1CC[C@@H]1[C@@H]2[C@@H](O)C[C@@]2(C)[C@H]1CC[C@]2(O)C(=O)CO [hydrocortisone]
Thyroid TT4 response
  mean basal serum TT4 concentration: 0.32 µg/dL

## PZIR: human-recombinant protamine zinc insulin
Diabetic cats
  cats achieving remission: 23%

## cyanocobalamin [CBL]
Dogs with EPI
  median serum CBL concentration after supplementation: 1,113 ng/L
